Screening results (PubChem)
TAAR1 antagonist: antagonists of human TAAR1. AID 624466. 1.5% of 360,000 active. inhibition, % at 3 µM. CHO RD-HGA16 TAAR1, Fluo-8 calcium fluorescence, antagonist. Q96RJ0;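 active = inhibition above a per-plate cutoff, the mean inhibition of test compounds on that plate plus 3 SD, cut at about 49% in these data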;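 also: 0% = DMSO plus EC80 beta-PEA response and 100% = DMSO alone without agonist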
Target sequence (Q96RJ0 whole entry, looked up): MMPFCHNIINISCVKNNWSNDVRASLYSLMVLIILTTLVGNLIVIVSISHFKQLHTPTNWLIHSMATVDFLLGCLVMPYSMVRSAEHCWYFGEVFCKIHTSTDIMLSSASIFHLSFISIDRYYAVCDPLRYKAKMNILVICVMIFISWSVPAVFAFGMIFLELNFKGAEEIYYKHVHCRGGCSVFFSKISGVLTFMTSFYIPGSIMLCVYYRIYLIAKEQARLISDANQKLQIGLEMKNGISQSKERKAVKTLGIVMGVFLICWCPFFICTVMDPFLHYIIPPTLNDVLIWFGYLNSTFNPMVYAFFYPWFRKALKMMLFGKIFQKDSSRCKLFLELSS
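Test system – hTAAR1-expressing CHO RD-HGA16 cells, Gα16-coupled · Also added – β-PEA at EC80 concentration, post-compound challenge · Compound – 3 µM, single point · Incubation – dye loading 75 min at 37 °C, then 30 min room temperature · Measured by – Fluo-8 intracellular calcium dye fluorescence, real-time kinetic reads · Benchmarks – vehicle and agonist controls · Replicates – singlicate, one well per test compound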
MC4R antagonist: blocks human MC4R cAMP signaling; P32245; MC4R-expressing cells, MTII-stimulated cAMP, LANCE TR-FRET; inhibition, % at 6.5 µM; 0.48% of 360,000 active;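 active = inhibition above its plate's cutoff, the mean of tested wells on that plate plus 3 SD, cut at about 29% in these data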;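 also: 0% = Melanotan II alone and 100% = Melanotan II plus saturating MCL0020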
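Material: human MC4R-expressing U2OS cells. Probe or stimulus: Melanotan II challenge. Dosing: 6.5 µM single dose. Times: 30-min compound, 1-h challenge, 1-h detection, room temperature. Technique: TR-FRET with Eu-cAMP and labeled anti-cAMP, 671 nm. Replication: singlicate.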
MC4R barr agon: activates human MC4R beta-arrestin recruitment | activation, % at 8.9 µM | U2OS MC4R beta-arrestin complementation, luminescence; percent of melanotan II response, DMSO zero | 0.98% of 360,000 active;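 active = activation above a per-plate cutoff, the mean activation of sample wells on that plate plus 3 SD, cut at about 8% in these data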
TAAR1 ag: agonists of human TAAR1. CHO RD-HGA16 TAAR1, Fluo-8 calcium fluorescence; vehicle wells 0%, saturating PEA agonist 100%. 0.99% of 360,000 active. activation, % at 3 µM. AID 624467;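 active = activation above the mean activation of all test compounds in the run plus 3 SD, cut at about 38% in these data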
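Test system: RD-HGA16 (CHO) cells co-expressing Gα16 and hTAAR1 | Doses: Single dose, 3 µM | Schedule: 17-24 h seeding, 75 min 37 °C dye, 30 min RT | Evaluation: % activation from peak over basal fluorescence ratio, DMSO-to-PEA scaled | Technique: Kinetic Fluo-8 calcium fluorescence | Benchmarks: Low control DMSO, high control PEA (EC100)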
m5-HT2A agonist: mouse HTR2A agonism via beta-arrestin recruitment; CHO-K1 mHTR2A beta-arrestin complementation, luminescence; percent of 30 µM serotonin response; activation, % at 7.6 µM; 0.66% of 360,000 active; AID 624169;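 active = activation above a run cutoff, the mean activation of all tested compounds plus 3 SD, cut at about 14% in these data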;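 also: 0% = plate median of compound wells and 100% = 30 µM serotonin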
Beta2AR agonist: activates human beta-2 adrenergic receptor causing internalization | Am2.2-beta2AR cells, FAP receptor internalization, flow cytometry | 0.43% of 340,000 active | P07550 | AID 504454 | response, % (no concentration beside the values);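 active = response above a set limit, near 3 SD of response in nonfluorescent compounds, cut at about 42% in these data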
Target sequence (P07550 whole entry, looked up): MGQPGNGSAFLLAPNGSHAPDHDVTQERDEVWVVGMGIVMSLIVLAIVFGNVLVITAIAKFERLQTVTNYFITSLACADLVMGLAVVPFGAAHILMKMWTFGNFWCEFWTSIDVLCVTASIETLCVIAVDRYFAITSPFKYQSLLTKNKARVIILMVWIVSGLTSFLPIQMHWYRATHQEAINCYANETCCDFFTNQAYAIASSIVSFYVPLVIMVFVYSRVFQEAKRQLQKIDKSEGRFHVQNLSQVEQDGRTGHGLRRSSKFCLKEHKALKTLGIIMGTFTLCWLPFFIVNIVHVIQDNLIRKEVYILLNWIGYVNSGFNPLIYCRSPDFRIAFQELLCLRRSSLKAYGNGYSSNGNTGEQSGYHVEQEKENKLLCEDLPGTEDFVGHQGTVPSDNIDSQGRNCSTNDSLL
MC4R barr ag: human MC4R beta-arrestin agonism confirmation | shares compounds with MC4R barr agon | U2OS MC4R beta-arrestin recruitment, luminescence; scaled DMSO 0%, Melanotan II 100% | activation, % at 8.9 µM | 31% of 2,400 active | AID 602192;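 active = mean activation across replicates above the hit cutoff set in the earlier primary screen, cut at about 8% in these data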
MOR-DOR barr ag: counter-screen for MC4R agonists: agonists of mu-delta opioid heterodimer; activation, % at 9.2 µM; U2OS PathHunter beta-arrestin, beta-gal luminescence; percent of deltorphin B response, DMSO zero; AID 602194; shares compounds with MC4R barr agon; 5.8% of 2,400 active;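 active = mean activation across replicates exceeds the hit threshold derived in the earlier primary screen, cut at about 18% in these data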;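 also: 100% = deltorphin B at 0.9 µM final and 0% = DMSO alone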
Active calls of the source: *; i = inactive; . = not tested or not shown. Rows were chosen to be rich in hits. Some 4.3% of all compounds tested hit in one or more screens of this group.

SMILES	TAAR1 antagonist	MC4R antagonist	MC4R barr agon	TAAR1 ag	m5-HT2A agonist	Beta2AR agonist	MC4R barr ag	MOR-DOR barr ag
CC(C)CCNc1ncnc2c1nnn2Cc1ccccc1Cl	20.9	0.9	17.8*	40.1*	4.6	-7.9	4.2	5.2
O=C(COC(=O)c1cccc(S(=O)(=O)N2CCCCCC2)c1)NCc1ccc(Cl)cc1	8.9	-0.3	9.8*	2.7	2.0	-0.9	1.9	3.2
Cc1ccc(CNC(=O)c2ccc3c(=O)c(O)c(-c4ccc(C)cc4)[nH]c3c2)cc1	-10.5	5.1	13.0*	7.8	7.1	-1.7	1.2	8.8
Cc1ccc(NC(=O)CN(C)Cc2nc3c(Br)cc(Br)cc3c(=O)[nH]2)cc1	-8.8	-2.5	-2.0	0.6	-2.8	-7.3	.	.
COc1cc(OC)c(NC(=O)c2c(-c3ccccc3)noc2C)cc1Cl	38.4	7.7	24.6*	2.9	-3.1	-0.6	5.5	6.1
Cc1cc2nc(-c3ccc(C#N)cc3)c(Cc3cccc(F)c3)n2c(C)c1Br	3.5	.	.	-1.6	-1.3	.	.	.
COc1ccc(N2CCN(C(=O)COC(=O)Cc3cccc(OC)c3)CC2)cc1	9.2	7.2	-2.0	-0.5	2.2	-1.4	.	.
COc1cc(/C=N/NC(=O)C2(O)c3ccccc3-c3ccccc32)ccc1O	-3.7	-2.6	-0.1	0.9	1.8	5.0	.	.
Cc1cc(C(=O)OCC(=O)Nc2ccccc2C(F)(F)F)on1	6.1	9.1	-0.5	2.4	7.9	2.0	.	.
CC(C)Cc1ccc(-c2cc3nc(NCCCn4ccnc4)ccn3n2)cc1	14.5	6.9	1.9	17.0	4.5	.	.	.
O=C(c1ccc(NS(=O)(=O)c2cccc([N+](=O)[O-])c2)cc1)N1CCN(C(=O)c2ccco2)CC1	7.0	2.7	-2.7	9.3	-10.4	-3.8	.	.
CC(C)CN(C(=O)C1=COCCO1)c1c(N)n(Cc2ccccc2)c(=O)[nH]c1=O	-28.3	5.8	-0.7	5.0	1.1	.	.	.
O=C(COC(=O)c1ccc(O)cc1O)NC1CC1	6.0	12.8	0.2	3.1	-0.2	-2.4	.	.
COc1cccc2cc(C(=O)c3ccc([N+](=O)[O-])cc3)oc12	-6.0	4.9	19.9*	-0.6	5.1	1.1	0.5	6.0
CCOc1ccc(CN2CCN(Cc3[nH]c4ccccc4c3C)CC2CCO)cc1 (centres undefined)	1.4	13.6	11.7*	22.2	-3.8	21.6	3.0	22.4*
O=c1cc(-c2ccc(O)cc2)oc2c1ccc1ccccc12	13.3	-3.2	49.9*	7.3	-2.4	13.1	3.5	3.6
CCCCOc1ccc(C(C)NC(=O)CCS(=O)(=O)Cc2ccccc2Cl)cc1 (centres undefined)	14.7	5.6	10.7*	28.0	1.9	-8.5	2.7	3.6
CCc1ccc(OCCNc2cc(N3CCNC(C)C3)ccc2[N+](=O)[O-])cc1 (centres undefined)	8.5	-2.9	11.4*	43.4*	-16.3	26.8	23.4*	16.9
O=c1c2ccccc2nnn1CSc1nnc(Nc2ccccc2)s1	0.5	2.5	10.2*	15.5	2.6	-4.1	0.3	2.4
COc1ccc(O)c(-c2cc(C(F)(F)C(F)F)nc(-c3ccccc3)n2)c1	11.3	-1.7	14.0*	12.2	-0.7	4.6	17.0*	1.4
C=CCN1C(=O)c2ccc(C(=O)N3CCC(C(N)=O)CC3)cc2C1=O	5.1	7.9	1.9	-0.3	3.8	2.8	.	.
O=C(Nc1ccc(OC(F)(F)C(F)F)c(NC(=O)c2ccc(F)cc2)c1)c1ccc(F)cc1	31.8	5.7	11.7*	7.8	3.2	1.7	1.4	4.1
COC(=O)C1=C(C)N(Cc2cccc(C(F)(F)F)c2)C(=NCc2cc(OC)c(OC)c(OC)c2)NC1c1cccc(C(F)(F)F)c1 (centres undefined)	-4.7	.	.	4.1	.	.	.	.
Cc1ccc(NC(=O)c2ccc(NCC3CCCO3)c([N+](=O)[O-])c2)cc1Cl (centres undefined)	-13.4	-1.8	33.9*	0.6	-5.7	2.5	12.6*	20.5*
CC(NC(=O)CCc1ccccc1)c1cc2c(cc1Cl)OCCO2 (centres undefined)	2.0	3.0	-0.6	0.3	-3.2	0.5	.	.
SMILES	TAAR1 antagonist	MC4R antagonist	MC4R barr agon	TAAR1 ag	m5-HT2A agonist	Beta2AR agonist	MC4R barr ag	MOR-DOR barr ag
CC1Sc2ccc(S(=O)(=O)N3CCC(C(=O)NCCc4ccccc4)CC3)cc2NC1=O (centres undefined)	29.1	7.2	-0.4	19.8	0.0	0.3	.	.
COc1ccccc1-c1cc(C(F)(F)F)nc(N2CCCC2)n1	2.5	4.9	-0.8	4.9	2.2	4.0	.	.
Cn1c(=O)oc2cc(S(=O)(=O)N3CCN(c4cccc(Cl)c4)CC3)ccc21	13.1	-2.0	10.6*	5.0	-0.1	-215.7	0.1	4.3
Cc1c(Cl)cccc1N=c1c([N+](=O)[O-])nn(-c2ccccc2)n1O	8.8	14.4	23.6*	3.3	0.9	5.3	2.5	9.1
O=C(CSc1ncnc2c1oc1ccccc12)Nc1cccc(Cl)c1	30.1	9.9	12.7*	6.9	5.0	-6.7	-0.2	4.7
CCOC(=O)CCCN1CC(O)=C(c2nc(-c3ccc(Cl)cc3)cs2)C1=N	-34.5	-0.1	22.6*	-0.4	-0.7	10.3	4.7	2.3
O=C(Nc1cccc(Cl)c1)N1CCN(C/C=C/c2ccccc2)CC1	16.8	5.2	9.6*	7.6	-6.7	-13.4	5.7	6.5
O=C(OCC(O)C(O)C(O)C(SCc1ccccc1)SCc1ccccc1)c1ccccc1 (centres undefined)	18.5	6.4	17.2*	4.6	4.4	1.1	14.1*	11.2
Cc1cc(C)cc(Cn2cc(CN3CC(N4CCN(CCO)CC4)CS3(=O)=O)nn2)c1 (centres undefined)	-12.8	.	.	0.8	-2.8	.	.	.
Cc1ccc(S(=O)(=O)N2CCCC2C(=O)NCCc2ccccc2)cc1 (centres undefined)	-12.3	20.1	-0.2	-0.2	-1.8	-3.3	.	.
CC(C)(C)NC(=O)/C(=C/c1ccco1)c1ccccc1	-5.0	7.5	-0.8	-1.9	-1.0	-10.8	.	.
Cc1nc(C(=O)NNC(=O)c2ccc(Cl)cc2)c(C(F)(F)F)o1	3.1	0.5	-0.6	-0.2	-4.8	-10.4	.	.
Cc1ccccc1NC(=O)Cn1nnc(-c2ccc(CN3CCC(C)CC3)cc2)n1	-11.2	3.8	1.4	3.5	1.9	-7.6	.	.
CC(C)C(NC(=O)C1CC(=O)N(Cc2ccccc2)C1)c1nc2ccccc2[nH]1 (centres undefined)	9.3	4.1	-1.1	0.7	-2.5	1.0	.	.
